Data on 27 compounds can be found in ChEMBL document CHEMBL4673188, “Identification of 6-amino-1H-pyrazolo[3,4-d]pyrimidines with in vivo efficacy against visceral leishmaniasis” (RSC Med Chem, 2020).

The structures appear in SMILES notation.

System in the first series: not listed separately
As to the kind of experiment: Kinetic aqueous solubility of compound in phosphate buffer at pH 7.4 incubated for 1 hr. It is filed as physicochemical. Conditions: read-out: Kinetic_solubility. The essentials:
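10 mM DMSO stock diluted 20-fold into pH 7.4 phosphate buffered saline, equilibrated 1 h at room temperature, filtered; filtrate quantified by calibrated charged aerosol detection.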
Take `CCS(=O)(=O)N[C@H]1CC[C@H](Nc2ncc3c(CC(C)C)n[nH]c3n2)CC1`: the solubility kinetic at 1 h was under 1 µM.

System in a further series: not listed separately
As to the kind of experiment: Intrinsic clearance in CD-1 mouse liver microsomes at 0.5 uM in presence of NADPH measured up to 30 mins by UPLC-MS/MS analysis. The series is classed as ADME, Microsome. Conditions: 0.5 h. The essentials:
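Female CD1 mouse liver microsomes, test compound 0.5 μM; reaction started with excess NADPH (8 mg/mL in 50 mM potassium phosphate, pH 7.4). Aliquots at 0, 3, 6, 9, 15, 30 min quenched in acetonitrile, internal standard added, protein spun down; UPLC-MS/MS. Rate constant k from exponential decay of compound/internal standard peak-area ratio.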
A general note: Liver microsomes are vesicles of endoplasmic reticulum, rich in cytochrome P450 enzymes.
Regarding `CCOC(=O)N1CCC(Nc2ncc3c(-c4ccccc4OC)n[nH]c3n2)CC1`, the intrinsic clearance was 14 mL/min/g.
Same read-out and setting: in the case of `CCS(=O)(=O)N[C@H]1CC[C@H](Nc2ncc3c(CC(C)C)n[nH]c3n2)CC1` it was 27 mL/min/g; in that of `COc1ccccc1-c1n[nH]c2nc(NC3CCN(C(=O)Cc4ccc(F)c(F)c4)CC3)ncc12`, 6.3 mL/min/g; in that of `COc1ncccc1-c1n[nH]c2nc(NC3CCN(C(=O)Cc4ccc(F)cc4F)CC3)ncc12`, 15 mL/min/g.
The same measure, in the same setting: in the case of `O=C(Cc1ccc(F)c(F)c1)N1CCC(Nc2ncc3c(N4CCOCC4)n[nH]c3n2)CC1` it was 1.6 mL/min/g; in that of `CC(C)Cc1n[nH]c2nc(NC3CCN(C(=O)Cc4ccc(Cl)cc4Cl)CC3)ncc12`, 30 mL/min/g; in that of `O=C(Cc1ccc(F)cc1F)N1CCC(Nc2ncc3c(CN4CCOCC4)n[nH]c3n2)CC1`, under 0.5 mL/min/g.
Same read-out and setting: in the case of `O=C(CC1CC1)N1CCC(Nc2ncc3c(C4CCOCC4)n[nH]c3n2)CC1` it was 0.8 mL/min/g; in that of `O=C(Cc1ccc(F)cc1F)N1CCC(Nc2ncc3c(N4CCOCC4)n[nH]c3n2)CC1`, 2 mL/min/g; in that of `COc1ccccc1-c1n[nH]c2nc(NC3CCN(C(=O)Cc4ccc(F)cc4F)CC3)ncc12`, 5 mL/min/g.
With `CC(C)Cc1n[nH]c2nc(NC3CCN(C(=O)Cc4ccc(F)cc4F)CC3)ncc12`, the intrinsic clearance came out at 12 mL/min/g.
Same read-out and setting: in the case of `CC(C)Cc1n[nH]c2nc(NC3CCN(C(=O)Cc4ccccc4)CC3)ncc12` it was 18 mL/min/g; in that of `COc1ccccc1-c1n[nH]c2nc(NC3CCN(C(=O)OCc4ccccc4)CC3)ncc12`, 9 mL/min/g.
On the same count and under the same terms, in the case of `O=C(Cc1ccc(F)cc1F)N1CCC(Nc2ncc3c(C4CCOCC4)n[nH]c3n2)CC1` it was 0.5 mL/min/g.
Same read-out and setting: in the case of `Clc1ccc(N2CCC(Nc3ncc4c(N5CCOCC5)n[nH]c4n3)CC2)nn1` it was 0.6 mL/min/g; in that of `CC(C)Cc1n[nH]c2nc(NC3CCN(C(=O)c4ccccc4)CC3)ncc12`, 7 mL/min/g; in that of `COc1ccccc1-c1n[nH]c2nc(NC3CCN(S(=O)(=O)CCC(F)(F)F)CC3)ncc12`, 14 mL/min/g.
For the compound `O=C(Cc1ccc(F)cc1F)N1CCC(Nc2ncc3c(-c4ccccc4)n[nH]c3n2)CC1`, the intrinsic clearance amounted to 7.2 mL/min/g.
Still for that read-out and setting: in the case of `CC(C)(C)Cc1n[nH]c2nc(NC3CCN(C(=O)Cc4ccc(F)cc4F)CC3)ncc12` it was 22 mL/min/g; in that of `CC(C)Cc1n[nH]c2nc(NC3CCN(S(=O)(=O)Cc4ccccc4)CC3)ncc12`, over 50 mL/min/g.
On the same count and under the same terms, in the case of `O=C(Cc1ccc(F)c(F)c1)N1CCC(Nc2ncc3c(C4CCOCC4)n[nH]c3n2)CC1` it was 3.1 mL/min/g; in that of `O=C(Cc1ccc(F)cc1F)N1CCC(Nc2ncc3c(C4CC4)n[nH]c3n2)CC1`, 5 mL/min/g.
On the same count and under the same terms, in the case of `COc1ccccc1-c1n[nH]c2nc(NC3CCN(C(=O)N4CCOCC4)CC3)ncc12` it was 2 mL/min/g.
Regarding `COc1ccccc1-c1n[nH]c2nc(NC3CCN(c4ccc(Cl)nn4)CC3)ncc12`, the intrinsic clearance worked out at 3.4 mL/min/g.
Still for that read-out and setting: in the case of `O=C(Cc1ccc(F)cc1F)N1CCC(Nc2ncc3c(-c4ccccn4)n[nH]c3n2)CC1` it was 6.7 mL/min/g.
Same read-out and setting: in the case of `COc1ccccc1-c1n[nH]c2nc(NC3CCN(C(=O)CC4CC4)CC3)ncc12` it was 1.6 mL/min/g.
Regarding `Cn1nccc1-c1n[nH]c2nc(NC3CCN(C(=O)Cc4ccc(F)cc4F)CC3)ncc12`, the intrinsic clearance was 3.3 mL/min/g.

System in another series: not listed separately
As to the kind of experiment: AUC (0 to T last) in rat at 10 mg/kg. It is filed as ADME, organism-based. The arrangement: dose 10 mg/kg. The note with it: in vivo.
In general, AUC(0-t) refers to exposure summed from dosing to a finite time, without extrapolation to infinity. Low values mean low exposure, high ones high exposure. Consider `O=C(Cc1ccc(F)c(F)c1)N1CCC(Nc2ncc3c(N4CCOCC4)n[nH]c3n2)CC1`, for which the exposure AUC(0-t) turned out to be 448 ng·h/mL.

The subject of another series is THP-1. The experiment in a line: Cytotoxicity against human THP-1 cells incubated for 72 hrs by resazurin dye based assay. It is filed as cell-based. Conditions: THP-1, 72 h.
One may read the EC50 as the concentration that produces a half-maximal response. Higher therefore signals a less potent agent. With `CCS(=O)(=O)N[C@H]1CC[C@H](Nc2ncc3c(CC(C)C)n[nH]c3n2)CC1`, the EC50 is over 50.1 µM.
